Assay results as given in ChEMBL document CHEMBL4373680, “Small antibacterial molecules highly active against drug-resistant Staphylococcus aureus” (Medchemcomm, 2019).

What was measured:
[1] = test system: Staphylococcus aureus; experiment: Bactericidal activity against planktonic phase of methicillin-resistant Staphylococcus aureus R3545 assessed as bacterial killing at 32 ug/ml incubated for 1 hr followed by plating on agar plate for 24 hrs by time-kill kinetic assay relative to control; assay type: functional
In short: (§1)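 Time-kill: 6 h mid-log culture diluted to 10⁵ CFU/mL in MHB, incubated at 37 °C with compound at […]; 0.9% saline control. Aliquots at 1, 2, 4, 6, 8 and 12 h ten-fold diluted in saline, plated on NB agar 24 h at 37 °C; colonies counted, log scale.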

[2] = test system: Staphylococcus aureus; experiment: Induction of membrane permeabilization in Staphylococcus aureus R3545 assessed as increase in fluorescence intensity measured upto 28 mins by propidium iodide staining based fluorescence spectroscopic technique; assay type: functional, organism-based
In short: (§2)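 Mid-log MRSA washed in 5 mM HEPES and resuspended in 1:1 HEPES (5 mM) and glucose (5 mM). Propidium iodide added at 10 µM final. Baseline fluorescence (ex 535/em 617 nm) read 4 min, compound in water added, read to 28 min. Water control; triplicates averaged.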

[3] = test system: Staphylococcus aureus; experiment: Bactericidal activity against planktonic phase of methicillin-resistant Staphylococcus aureus ATCC 33591 assessed as bacterial killing at 32 ug/ml incubated for 1 hr followed by plating on agar plate for 24 hrs by time-kill kinetic assay relative to control; assay type: functional; in short: as §1
[4] = test system: Staphylococcus aureus; experiment: Antibacterial activity against methicillin-resistant Staphylococcus aureus R3889 clinical isolate after 24 hrs by tecan plate reader analysis; assay type: functional; settings: R3889, 24 h
In short: (§3)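 Colony grown 24 h on NB agar at 37 °C, then 6 h in nutrient broth to mid-log (10⁸ CFU/mL by drop plating), diluted to 10⁵ CFU/mL in Mueller Hinton broth; added 9:1 to two-fold serial compound dilutions in MHB. Incubated 24 h, 37 °C; OD600 read. Triplicate per concentration, experiment run twice; MIC taken from the range of triplicate OD values.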

[5] = Ratio of EC50 for human A549 cells to MIC for vancomycin-resistant Staphylococcus aureus clinical isolate 2; assay type: toxicity
[6] = test system: Staphylococcus aureus; experiment: Antibacterial activity against methicillin-resistant Staphylococcus aureus R3545 clinical isolate after 24 hrs by tecan plate reader analysis; assay type: functional; settings: R3545, 24 h; in short: as §3
[7] = test system: Escherichia coli; experiment: Antibacterial activity against Escherichia coli MTCC 443 after 24 hrs by tecan plate reader analysis; assay type: functional; settings: MTCC 443, 24 h
In short: (§4)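 Broth microdilution MIC. Glycerol stocks grown on MacConkey agar 24 h at 37 °C, then a single colony in nutrient broth 6 h to mid-log (~10⁸ CFU/mL). Cells diluted to 10⁵ CFU/mL in Mueller Hinton broth and added to two-fold compound dilutions. Incubated 24 h at 37 °C, OD600 read. Triplicate wells, experiment run twice.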

[8] = test system: Staphylococcus aureus; experiment: Induction of membrane depolarization in Staphylococcus aureus R3545 assessed as increase in fluorescence intensity measured upto 28 mins by DiSC3 staining based fluorescence spectroscopic technique; assay type: functional, organism-based
In short: (§5)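 Mid-log MRSA washed in 5 mM HEPES pH 7.4 and resuspended in 1:1:1 HEPES (5 mM), glucose (5 mM) and KCl (100 mM). Loaded with DiSC3(5) at 2 µM final, 30 min in the dark. Baseline fluorescence (ex 622/em 670 nm) read 4 min, compound added, monitored to 28 min. Water control; triplicates averaged.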

[9] = Selectivity index, ratio of HC50 for human erythrocytes to MIC for methicillin-resistant Staphylococcus aureus ATCC 33591; assay type: toxicity; settings: read-out: Selectivity Index
[10] = test system: Staphylococcus aureus; experiment: Antibacterial activity against methicillin-resistant Staphylococcus aureus ATCC 33591 after 24 hrs by tecan plate reader analysis; assay type: functional; settings: ATCC 33591, 24 h; in short: as §3
[11] = test system: A549; experiment: Cytotoxicity against human A549 cells after 24 hrs by alamar blue assay; assay type: cell-based; settings: A549, 24 h
In short: (§6)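 About 10⁴ cells/well in DMEM with 10% FBS. Medium replaced with two-fold compound dilutions and incubated 24 h at 37 °C, 5% CO₂. Alamar Blue added for a further 4 h, absorbance 570 nm (600 nm reference). Viability normalized to untreated and 0.1% Triton-X wells. Triplicates; sigmoidal fit gives the 50% viability concentration.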

[12] = test system: Staphylococcus aureus; experiment: Antibacterial activity against methicillin-resistant Staphylococcus aureus R3890 clinical isolate after 24 hrs by tecan plate reader analysis; assay type: functional; settings: R3890, 24 h; in short: as §3
[13] = test system: Staphylococcus aureus; experiment: Bactericidal activity against planktonic phase of methicillin-resistant Staphylococcus aureus R3545 assessed as log reduction in bacterial colony forming units at 16 ug/ml incubated for 4 hrs followed by plating on agar plate for 24 hrs by time-kill kinetic assay; assay type: functional; in short: as §1
[14] = test system: Klebsiella pneumoniae; experiment: Antibacterial activity against Klebsiella pneumoniae ATCC 700603 after 24 hrs by tecan plate reader analysis; assay type: functional; settings: Klebsiella pneumoniae, 700603, 24 h; in short: as §4
[15] = Ratio of EC50 for human A549 cells to MIC for vancomycin-resistant Staphylococcus aureus clinical isolate 1; assay type: toxicity
[16] = test system: Acinetobacter baumannii; experiment: Antibacterial activity against Acinetobacter baumannii MTCC 1425 after 24 hrs by tecan plate reader analysis; assay type: functional; settings: MTCC 1425, 24 h; in short: as §4
[17] = test system: Pseudomonas aeruginosa; experiment: Antibacterial activity against Pseudomonas aeruginosa MTCC 424 after 24 hrs by tecan plate reader analysis; assay type: functional; settings: MTCC 424, 24 h; in short: as §4
[18] = test system: Staphylococcus aureus; experiment: Induction of membrane depolarization in Staphylococcus aureus ATCC 33591 assessed as increase in fluorescence intensity measured upto 28 mins by DiSC3 staining based fluorescence spectroscopic technique; assay type: functional, organism-based; in short: as §5
[19] = Hemolytic activity in human erythrocytes after 1 hr; assay type: ADME, cell-based, Erythrocyte
In short: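 Heparinized donor blood. Erythrocytes washed three times in PBS and resuspended to 5 vol%, then mixed 3:1 with compound serially diluted in water. Incubated 1 h at 37 °C and centrifuged. Supernatant A540 read; % hemolysis relative to water and 0.1 vol% Triton-X controls.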

[20] = test system: Staphylococcus aureus; experiment: Bactericidal activity against planktonic phase of methicillin-resistant Staphylococcus aureus ATCC 33591 assessed as log reduction in bacterial colony forming units at 16 ug/ml incubated for 2 hrs followed by plating on agar plate for 24 hrs by time-kill kinetic assay; assay type: functional; in short: as §1
[21] = test system: Staphylococcus aureus; experiment: Antibacterial activity against vancomycin-resistant Staphylococcus aureus clinical isolate 4 after 24 hrs by tecan plate reader analysis; assay type: functional; settings: clinical isolate 4, 24 h; in short: as §3
[22] = Ratio of EC50 for dog MDCK cells to MIC for vancomycin-resistant Staphylococcus aureus clinical isolate 1; assay type: toxicity
[23] = test system: Staphylococcus aureus; experiment: Induction of membrane permeabilization in Staphylococcus aureus ATCC 33591 assessed as increase in fluorescence intensity measured upto 28 mins by propidium iodide staining based fluorescence spectroscopic technique; assay type: functional, organism-based; in short: as §2
[24] = test system: Staphylococcus aureus; experiment: Antibacterial activity against vancomycin-resistant Staphylococcus aureus clinical isolate 1 after 24 hrs by tecan plate reader analysis; assay type: functional; settings: clinical isolate 1, 24 h; in short: as §3
[25] = test system: MDCK; experiment: Cytotoxicity against dog MDCK cells after 24 hrs by alamar blue assay; assay type: cell-based; settings: Canis lupus familiaris; in short: as §6
[26] = Ratio of EC50 for dog MDCK cells to MIC for vancomycin-resistant Staphylococcus aureus clinical isolate 2; assay type: toxicity

In the case of CCCCCCCCNC(=O)C[N+](C)(CCO)CCCCCC[N+](C)(CCO)CC(=O)NCCCCCCCC.[Br-].[Br-] (stereo unspecified), the Activity [1] is reported as 100%, the Activity [2] is reported as “Dose-dependent effect” and the Activity [3] is reported as 100%. For the same compound, the MIC [4] was 1 µg/mL, the selectivity ratio [5] was 22 and the MIC [6] was 1 to 2 µg/mL. The MIC [7] was 4 to 8 µg/mL, the Activity [8] was “Dose-dependent effect” and the selectivity ratio [9] was 222. The MIC [10] was 1 to 2 µg/mL, the EC50 [11] was 44 µg/mL and the MIC [12] was 4 µg/mL. The Activity [13] was 5.6 log10CFU/ml, the MIC [14] was 32 µg/mL and the selectivity ratio [15] was 22. The MIC [16] was 16 µg/mL, the MIC [17] was 16 µg/mL and the Activity [18] was “Dose-dependent effect”. For the same compound, the HC50 at 1 h [19] was 222 µg/mL, the Activity [20] was 5.4 log10CFU/ml and the MIC [21] was 2 µg/mL. For the same compound, the selectivity ratio [22] was 22, the Activity [23] was “Dose-dependent effect” and the MIC [24] was 2 µg/mL. It also gave an EC50 [25] of 45 µg/mL and a selectivity ratio [26] of 22.
